In brackets after ≈: the same amount, converted by molar mass.
Tests used:
[1] = target: E. coli DNA topoisomerase I (Escherichia coli, UniProt P06612); assay: Inhibition assay against E. coli DNA topoisomerase I; type: biochemical; details: gel titration, 6 nM enzyme
[2] = target: human DNA topoisomerase II (Homo sapiens, UniProt P11388); assay: Inhibition assay against human DNA topoisomerase II; type: biochemical; details: 50 μM compound
How it was run: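 Relaxation of 200 ng supercoiled pBAD-GFPuv by 4 units human topoisomerase II. Compound final 5–50 μM (10 and 50 μM in gel panels). 30 min at 37 °C, stopped by phenol extraction. Run on 1% agarose without chloroquine and ethidium-stained. (−) supercoiled band was quantified as a fraction of all topoisomers.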

[3] = system: duplex DNA (dA60.dT60); assay: UV thermal denaturation of AT rich DNA duplex; type: binding; details: 10 μM ligand, 1 μM duplex, 10 mM sodium cacodylate, 0.1 mM EDTA, 100 mM NaCl, pH 7.0
[4] = system: prostate cancer cell line DU-145; assay: Cytotoxicity, sulforhodamine B assay; type: cell-based; details: DU-145, 48 h treatment, SRB
[5] = Cytotoxicity, sulforhodamine B assay; type: cell-based; details: human, DU-145 prostate cancer cells
[6] = target: T1, human DNA topoisomerase I (Homo sapiens, UniProt P11387); assay: Inhibition assay against human DNA topoisomerase I; type: biochemical; details: 50 μM compound
T1 sequence (P11387 1-765): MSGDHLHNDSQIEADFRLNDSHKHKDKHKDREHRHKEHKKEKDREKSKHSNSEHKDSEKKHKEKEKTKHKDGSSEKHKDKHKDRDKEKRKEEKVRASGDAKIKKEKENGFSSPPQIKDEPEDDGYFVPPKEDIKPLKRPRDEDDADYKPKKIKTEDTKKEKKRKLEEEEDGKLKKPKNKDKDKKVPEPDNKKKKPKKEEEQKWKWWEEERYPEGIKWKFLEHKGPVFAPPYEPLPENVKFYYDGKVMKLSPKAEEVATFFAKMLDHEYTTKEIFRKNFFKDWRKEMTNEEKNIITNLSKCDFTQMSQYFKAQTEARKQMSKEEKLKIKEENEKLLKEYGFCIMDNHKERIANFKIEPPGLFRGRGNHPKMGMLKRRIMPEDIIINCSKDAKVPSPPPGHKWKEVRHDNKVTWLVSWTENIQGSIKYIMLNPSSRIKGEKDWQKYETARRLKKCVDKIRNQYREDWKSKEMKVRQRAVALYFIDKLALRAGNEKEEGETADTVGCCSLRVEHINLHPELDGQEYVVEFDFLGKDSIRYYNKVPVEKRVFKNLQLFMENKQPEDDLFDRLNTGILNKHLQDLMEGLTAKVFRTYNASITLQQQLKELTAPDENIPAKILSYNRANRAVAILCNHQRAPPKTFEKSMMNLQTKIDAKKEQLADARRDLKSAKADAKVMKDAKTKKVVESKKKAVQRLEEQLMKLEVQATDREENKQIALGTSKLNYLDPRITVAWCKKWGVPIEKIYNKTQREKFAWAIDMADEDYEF

[7] = target: E. coli DNA gyrase (Escherichia coli, UniProt P0AES4+P0AES6); assay: Inhibition assay against E. coli DNA gyrase; type: biochemical; details: 1 to 50 μM compound
[8] = system: S. aureus 33591; assay: MIC by microbroth dilution; type: cell-based; details: Staphylococcus aureus, 33591, 24 h, read-out: MIC S2
How it was run: (§1)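 CLSI microbroth dilution in Mueller-Hinton broth. Log-phase cultures (37 °C, shaking) were pelleted and resuspended in 0.85% saline to OD625 0.1, giving final 5×10^5 CFU/mL. Triplicate wells were incubated 24 h at 37 °C and read at OD625. MIC is given as a range where no sharp growth inflection occurred.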

[9] = system: E. faecalis 29212; assay: MIC by microbroth dilution; type: cell-based; details: Enterococcus faecalis, 29212, 24 h, read-out: MIC S6
How it was run: as §1

E. coli DNA topoisomerase I, sequence (P06612 whole entry): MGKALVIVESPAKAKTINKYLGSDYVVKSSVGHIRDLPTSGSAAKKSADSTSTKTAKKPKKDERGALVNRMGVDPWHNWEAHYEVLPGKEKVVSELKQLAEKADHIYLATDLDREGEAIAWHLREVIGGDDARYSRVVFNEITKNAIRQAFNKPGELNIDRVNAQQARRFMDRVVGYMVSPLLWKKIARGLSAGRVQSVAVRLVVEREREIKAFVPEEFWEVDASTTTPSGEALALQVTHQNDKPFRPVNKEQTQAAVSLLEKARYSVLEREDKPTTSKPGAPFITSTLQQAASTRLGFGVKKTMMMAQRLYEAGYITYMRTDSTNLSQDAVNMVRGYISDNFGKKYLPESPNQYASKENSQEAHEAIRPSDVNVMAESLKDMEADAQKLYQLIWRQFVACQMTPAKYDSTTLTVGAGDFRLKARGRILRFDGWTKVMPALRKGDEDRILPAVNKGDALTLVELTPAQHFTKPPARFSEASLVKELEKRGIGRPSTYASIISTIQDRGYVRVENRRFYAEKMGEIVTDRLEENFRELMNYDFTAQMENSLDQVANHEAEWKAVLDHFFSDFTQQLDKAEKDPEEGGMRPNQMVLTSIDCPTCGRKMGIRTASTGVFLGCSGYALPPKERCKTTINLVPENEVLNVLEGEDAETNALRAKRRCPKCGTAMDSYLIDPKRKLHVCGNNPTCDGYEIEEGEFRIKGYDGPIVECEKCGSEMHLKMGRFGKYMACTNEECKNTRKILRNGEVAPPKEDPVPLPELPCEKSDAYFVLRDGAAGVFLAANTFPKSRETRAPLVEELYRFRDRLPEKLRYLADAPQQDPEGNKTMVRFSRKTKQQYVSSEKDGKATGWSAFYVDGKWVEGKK
human DNA topoisomerase II, sequence (P11388 whole entry): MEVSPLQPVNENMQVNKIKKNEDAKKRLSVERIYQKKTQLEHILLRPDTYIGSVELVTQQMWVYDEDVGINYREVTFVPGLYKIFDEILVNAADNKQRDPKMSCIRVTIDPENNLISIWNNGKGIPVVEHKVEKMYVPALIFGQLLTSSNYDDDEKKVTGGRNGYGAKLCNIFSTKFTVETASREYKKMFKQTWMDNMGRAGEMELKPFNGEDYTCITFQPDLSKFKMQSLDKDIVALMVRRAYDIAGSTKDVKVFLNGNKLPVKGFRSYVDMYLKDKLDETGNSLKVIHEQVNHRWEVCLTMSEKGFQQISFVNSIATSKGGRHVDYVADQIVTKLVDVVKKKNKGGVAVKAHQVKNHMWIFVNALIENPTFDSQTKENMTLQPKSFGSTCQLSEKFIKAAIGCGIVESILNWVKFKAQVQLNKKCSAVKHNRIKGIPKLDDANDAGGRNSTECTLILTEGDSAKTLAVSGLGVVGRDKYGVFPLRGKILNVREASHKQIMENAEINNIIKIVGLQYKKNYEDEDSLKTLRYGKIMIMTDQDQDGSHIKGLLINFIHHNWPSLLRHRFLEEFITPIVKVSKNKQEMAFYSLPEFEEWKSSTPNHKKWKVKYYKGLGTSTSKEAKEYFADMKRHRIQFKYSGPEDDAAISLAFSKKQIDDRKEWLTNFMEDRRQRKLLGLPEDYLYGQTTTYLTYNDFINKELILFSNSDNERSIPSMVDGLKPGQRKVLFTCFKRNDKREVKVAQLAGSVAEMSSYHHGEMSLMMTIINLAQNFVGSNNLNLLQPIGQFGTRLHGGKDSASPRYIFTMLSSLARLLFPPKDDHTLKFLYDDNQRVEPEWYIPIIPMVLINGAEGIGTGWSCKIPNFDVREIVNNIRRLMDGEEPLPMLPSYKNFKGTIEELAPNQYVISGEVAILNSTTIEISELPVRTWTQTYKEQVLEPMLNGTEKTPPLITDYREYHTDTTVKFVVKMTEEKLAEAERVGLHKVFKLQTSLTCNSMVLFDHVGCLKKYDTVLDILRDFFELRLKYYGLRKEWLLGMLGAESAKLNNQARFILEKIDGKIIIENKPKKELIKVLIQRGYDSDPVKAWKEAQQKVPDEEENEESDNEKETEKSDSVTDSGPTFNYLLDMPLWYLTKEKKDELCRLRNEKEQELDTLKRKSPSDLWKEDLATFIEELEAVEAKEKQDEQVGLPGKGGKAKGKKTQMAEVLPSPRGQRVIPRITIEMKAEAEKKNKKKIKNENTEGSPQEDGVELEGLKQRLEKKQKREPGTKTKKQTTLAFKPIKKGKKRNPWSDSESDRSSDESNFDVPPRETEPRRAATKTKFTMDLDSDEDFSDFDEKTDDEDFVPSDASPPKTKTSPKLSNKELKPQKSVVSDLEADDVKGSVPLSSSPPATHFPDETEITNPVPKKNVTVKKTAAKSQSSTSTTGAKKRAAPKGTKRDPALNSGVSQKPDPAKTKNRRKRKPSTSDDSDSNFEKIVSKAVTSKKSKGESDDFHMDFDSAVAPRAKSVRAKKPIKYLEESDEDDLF
E. coli DNA gyrase, sequence (P0AES4 whole entry, one chain of several): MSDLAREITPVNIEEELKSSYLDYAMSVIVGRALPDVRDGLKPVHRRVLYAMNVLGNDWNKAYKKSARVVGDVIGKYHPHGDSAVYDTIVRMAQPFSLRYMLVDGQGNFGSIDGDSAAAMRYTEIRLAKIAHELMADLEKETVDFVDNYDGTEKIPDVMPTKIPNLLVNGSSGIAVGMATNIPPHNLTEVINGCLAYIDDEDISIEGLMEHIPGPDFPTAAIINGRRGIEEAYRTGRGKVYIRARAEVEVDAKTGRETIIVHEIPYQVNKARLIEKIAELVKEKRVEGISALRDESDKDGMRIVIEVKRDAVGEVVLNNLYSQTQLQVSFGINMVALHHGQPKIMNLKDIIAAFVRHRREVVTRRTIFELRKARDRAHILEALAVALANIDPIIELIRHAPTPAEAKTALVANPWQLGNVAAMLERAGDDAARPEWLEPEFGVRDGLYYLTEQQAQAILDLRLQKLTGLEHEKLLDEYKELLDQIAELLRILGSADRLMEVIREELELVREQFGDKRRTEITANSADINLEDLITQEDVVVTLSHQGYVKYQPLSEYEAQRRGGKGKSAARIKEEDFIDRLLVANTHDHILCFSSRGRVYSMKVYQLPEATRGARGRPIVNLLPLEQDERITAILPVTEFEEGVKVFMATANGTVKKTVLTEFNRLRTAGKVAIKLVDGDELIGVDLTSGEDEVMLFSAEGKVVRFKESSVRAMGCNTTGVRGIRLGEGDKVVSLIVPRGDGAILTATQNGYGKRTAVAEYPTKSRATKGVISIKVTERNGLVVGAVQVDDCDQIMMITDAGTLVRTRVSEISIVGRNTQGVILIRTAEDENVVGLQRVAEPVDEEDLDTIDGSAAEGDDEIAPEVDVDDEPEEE

SMILES | concentration needed to completely inhibit the activities of E. coli DNA topoisomerase I [1] | inhibition of human DNA topoisomerase II activities [2] | Tm [3] [°C] | MIC [9] [µg/mL] | other results
C#CCOc1ccc(-c2nc3ccc(-c4nc5ccc(N6CCN(C)CC6)cc5[nH]4)cc3[nH]2)cc1 [DPA 151, 6-(4-methylpiperazin-1-yl)-2′-(4-(prop-2-ynyloxy)phenyl)-1H,3′H-2,5′-bibenzo[d]imidazole] | approximately 5 μM | partially inhibit | 85.4 | – | –
C#CCCCCOc1ccc(-c2nc3ccc(-c4nc5ccc(N6CCN(C)CC6)cc5[nH]4)cc3[nH]2)cc1 [DPA 152, 2′-(4-(hex-5-ynyloxy)phenyl)-6-(4-methylpiperazin-1-yl)-1H,3′H-2,5′-bibenzo[d]imidazole] | – | – | 83.4 | – | cytotoxicity relative to Hoechst 33242 [4]: nearly twice as toxic as Hoechst 33242
C#CCCCCCCCCCOc1ccc(-c2nc3ccc(-c4nc5ccc(N6CCN(C)CC6)cc5[nH]4)cc3[nH]2)cc1 [DPA 153, 6-(4-methylpiperazin-1-yl)-2′-(4-(undec-10-ynyloxy)phenyl)-1H,3′H-2,5′-bibenzo[d]imidazole] | – | – | 70.5 | – | IC50 at 48 h [5]: > 10 µM
C#CCOCCCCOc1ccc(-c2nc3ccc(-c4nc5ccc(N6CCN(C)CC6)cc5[nH]4)cc3[nH]2)cc1 [DPA 154, 6-(4-methylpiperazin-1-yl)-2′-(4-(4-(prop-2-ynyloxy)butoxy)phenyl)-1H,3′H-2,5′-bibenzo[d]imidazole] | – | – | 85.9 | – | –
CN1CCN(c2ccc3[nH]c(-c4ccc5[nH]c(-c6ccc(O)cc6)nc5c4)nc3c2)CC1 [Hoechst 33258] | approximately 20 μM | completely inhibit | 87.1 | 16 to 32 (≈ 37.7 to 75.4 µM) | supercoiled DNA template prevented from relaxation by human DNA topoisomerase I [6]: about 70%; inhibition of DNA gyrase's activities [7]: did not inhibit; MIC [8]: 16 to 32 µg/mL (≈ 37.7 to 75.4 µM)
CCOc1ccc(-c2nc3cc(-c4nc5cc(N6CCN(C)CC6)ccc5[nH]4)ccc3[nH]2)cc1 [Hoechst 33342] | – | – | 86.6 | 16 to 32 (≈ 35.4 to 70.7 µM) | –
